In ChEMBL document CHEMBL1143117, “Synthesis and SAR of 2-aryloxy-4-alkoxy-pyridines as potent orally active corticotropin-releasing factor 1 receptor antagonists” (J Med Chem, 2008):
≈ marks a conversion by molar mass, not a printed value.

Tests used:
[1] = target: T1, Corticotropin-releasing factor receptor 1 (Rattus norvegicus, UniProt P35353); assay: Displacement of [125]oCRF from rat cortex CRF1 receptor
T1 sequence (P35353 whole entry): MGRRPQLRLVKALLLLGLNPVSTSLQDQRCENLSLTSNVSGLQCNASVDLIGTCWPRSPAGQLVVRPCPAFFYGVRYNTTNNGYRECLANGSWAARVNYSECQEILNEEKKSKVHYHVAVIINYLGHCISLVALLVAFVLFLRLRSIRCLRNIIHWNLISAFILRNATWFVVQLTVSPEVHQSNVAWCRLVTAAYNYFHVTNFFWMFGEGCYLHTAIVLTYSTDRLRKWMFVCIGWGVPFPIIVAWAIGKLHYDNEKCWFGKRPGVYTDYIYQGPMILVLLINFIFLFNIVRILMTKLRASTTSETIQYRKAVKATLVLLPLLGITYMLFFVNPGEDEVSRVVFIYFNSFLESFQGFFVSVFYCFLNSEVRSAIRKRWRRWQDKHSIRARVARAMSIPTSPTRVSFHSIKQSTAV
How it was run: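 Rat cortex binding used ¹²⁵I-ovine-CRF as radioligand. pIC50 ± SEM and IC50 are geometric means of at least three experimental runs.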

Rattus norvegicus [2] = assay: Ex vivo displacement of [125]oCRF from CRF1 receptor in rat pituitary at 3.2 mg/kg, sc; assay type: functional; conditions: route subcutaneous
How it was run: (§1)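 Rats received 3.2 mg/kg p.o. or s.c. per line, and cortex and pituitary binding of ¹²⁵I-oCRF was measured 1 h later by one of two methods. Homogenate method: 25 mg wet tissue/mL in PIPES pH 7.0 buffer, 40 pM ligand, 2 h at room temperature, centrifuged, filtered, scintillation counted. Autoradiographic method: male Sprague-Dawley rats (N = 4), 16 µm sections, 60 pM ligand, 1 h at room temperature. Nonspecific binding was set with 1 µM rat/human CRF. Percent inhibition is mean ± SD.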

Rattus norvegicus [3] = assay: Ex vivo displacement of [125]oCRF from CRF1 receptor in rat cortex at 3.2 mg/kg, sc; assay type: functional; conditions: route subcutaneous; how it was run: as §1
[4] = Solubility of the compound; assay type: physicochemical
How it was run: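 Kinetic water solubility was measured in an in-house high-throughput assay.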

Rattus norvegicus [5] = assay: Ex vivo displacement of [125]oCRF from CRF1 receptor in rat pituitary at 3.2 mg/kg, po; assay type: functional; how it was run: as §1
[6] = Dissociation constant, pKa of the compound; assay type: physicochemical
How it was run: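 UV spectrophotometric pKa determination, with the value extrapolated to 0% organic solvent.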

Rattus norvegicus [7] = assay: Ex vivo displacement of [125]oCRF from CRF1 receptor in rat cortex at 3.2 mg/kg, po; assay type: functional; how it was run: as §1
[8] = Solubility at pH 2; assay type: physicochemical; conditions: buffer
Rattus norvegicus [9] = assay: Attenuation of HPA axis activation in po dosed rat assessed as blockade of oCRF-induced elevation of plasma ACTH; assay type: functional
How it was run: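 Rats were dosed orally, then challenged with exogenous oCRF at 4 µg/kg i.v., and plasma ACTH was measured. The MED was judged against CRF alone by one-way ANOVA with Dunnett's post hoc test (N = 12). ID50 (p.o.) was calculated with a confidence interval.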

[10] = Solubility at pH 7; assay type: physicochemical; conditions: buffer
[11] = target: Corticotropin-releasing factor receptor 1 (Rattus norvegicus) (UniProt P35353); assay: Inhibition of CRF1 receptor
[12] = target: T1, Corticotropin-releasing factor receptor 1; assay: Antagonist activity at rat cortex CRF1 receptor assessed as inhibition of CRF-stimulated adenylate cyclase activity; assay type: functional, tissue-based
[13] = target: T2, Corticotropin-releasing factor receptor 1 (Homo sapiens, UniProt P34998); assay: Antagonist activity at human CRF1 receptor endogenously expressed in human IMR32 cells; assay type: functional, cell-based, IMR-32
T2 sequence (P34998 whole entry): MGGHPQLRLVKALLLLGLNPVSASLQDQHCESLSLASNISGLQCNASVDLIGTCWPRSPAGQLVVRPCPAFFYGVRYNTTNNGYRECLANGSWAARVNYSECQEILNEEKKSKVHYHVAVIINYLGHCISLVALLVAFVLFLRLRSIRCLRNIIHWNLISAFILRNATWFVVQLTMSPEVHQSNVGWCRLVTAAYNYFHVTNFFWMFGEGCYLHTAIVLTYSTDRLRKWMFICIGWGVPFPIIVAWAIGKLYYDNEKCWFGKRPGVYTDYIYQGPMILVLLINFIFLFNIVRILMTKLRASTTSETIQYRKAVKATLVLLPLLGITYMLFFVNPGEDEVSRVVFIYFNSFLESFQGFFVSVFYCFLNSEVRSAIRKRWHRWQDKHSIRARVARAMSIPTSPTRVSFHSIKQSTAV

With `CCCc1cc(C)c(Oc2nc(C)cc(OC(CC)CC)c2C)c(C)c1` the IC50 [1] was 0.0098 µM, the inhibition in vivo at 3.2 mg/kg (Rattus norvegicus [2]) was 34% and the inhibition in vivo at 3.2 mg/kg (Rattus norvegicus [3]) was 42%.
For `CCC(CC)Oc1cc(C)nc(Oc2c(C)cc(C)cc2C)c1C`, the IC50 [1] was 0.0068 µM, the solubility [4] was under 1 µg/mL and the inhibition in vivo at 3.2 mg/kg (Rattus norvegicus [5]) was 72%. For the same compound, the pKa [6] was 3.5, the inhibition in vivo at 3.2 mg/kg (Rattus norvegicus [7]) was 75% and the solubility [8] was 3 µg/mL (≈ 9.16 µM). The ED50 (Rattus norvegicus [9]; read-out: ID50 (the source's name)) was 35 mg/kg, the minimal effective dose (Rattus norvegicus [9]; read-out: MED) was 10 mg/kg and the solubility [10] was 0.2 µg/mL (≈ 0.611 µM). For the same compound, the IC50 [11] was 0.0068 µM, the Ki [12] was 0.0076 µM and the Ki [13] was 0.0085 µM.
`CCC(CC)Oc1cc(C)nc(Oc2c(C)cc(C(N)=O)cc2C)c1C` gave an IC50 [1] of 0.018 µM, an inhibition in vivo at 3.2 mg/kg (Rattus norvegicus [5]) of 15% and an inhibition in vivo at 3.2 mg/kg (Rattus norvegicus [7]) of 33%.
Work on `CCC(CC)Oc1cc(C)nc(Oc2c(C)cc(C)cc2C)c1N(C)C` yielded an IC50 [1] of 0.025 µM.
For `CCc1c(OC(CC)CC)cc(C)nc1Oc1c(C)cc(C)cc1C`, the IC50 [1] was 0.0091 µM, the inhibition in vivo at 3.2 mg/kg (Rattus norvegicus [2]) was 66% and the inhibition in vivo at 3.2 mg/kg (Rattus norvegicus [3]) was 57%.
`Cc1cc(C)c(Oc2nc(C)cc(OC3CCOC3)c2C)c(C)c1` (stereo unspecified) gave an IC50 [1] of 0.1 µM.
For `CCC(CC)Oc1cc(C)nc(Oc2c(C)cc(COC)cc2C)c1C`, the IC50 [1] was 0.0032 µM, the inhibition in vivo at 3.2 mg/kg (Rattus norvegicus [5]) was 12% and the inhibition in vivo at 3.2 mg/kg (Rattus norvegicus [7]) was 57%.
`CCC(CC)Oc1cc(C)nc(Oc2c(C)cc(C(C)(C)O)cc2C)c1C` gave an IC50 [1] of 0.04 µM.
Compound `CCC(CC)Oc1cc(C)nc(Oc2c(C)cc(CO)cc2C)c1C` has an IC50 [1] of 0.061 µM, an inhibition in vivo at 3.2 mg/kg (Rattus norvegicus [5]) of -20% and an inhibition in vivo at 3.2 mg/kg (Rattus norvegicus [7]) of 42%.
Work on `CCC(CC)Oc1c(C)c(C)nc(Oc2c(C)cc(C)cc2C)c1C` yielded an IC50 [1] of 0.18 µM.
In the case of `CCC(CC)Oc1cc(C)nc(Oc2c(C)cc(O)cc2C)c1C`, the IC50 [1] is reported as 1.4 µM.
With `CCc1cc(OC(CC)CC)c(C)c(Oc2c(C)cc(C)cc2C)n1` the IC50 [1] was 0.086 µM.
`CCC(CC)Oc1cc(C)nc(Oc2c(C)cc(OC)cc2C)c1C` showed an IC50 [1] of 0.002 µM, an inhibition in vivo at 3.2 mg/kg (Rattus norvegicus [5]) of 55% and an inhibition in vivo at 3.2 mg/kg (Rattus norvegicus [7]) of 75%.
In the case of `CCC(CC)Oc1cc(C)nc(Oc2c(C)cc(C)cc2C)c1N`, the IC50 [1] is reported as 0.012 µM, the inhibition in vivo at 3.2 mg/kg (Rattus norvegicus [2]) is reported as 51% and the inhibition in vivo at 3.2 mg/kg (Rattus norvegicus [3]) is reported as 78%.
Compound `CCC(CC)Oc1cc(C)nc(Oc2c(C)cc(C)cc2C)c1C(=O)OC` has an IC50 [1] of 0.47 µM.
In the case of `CCC(CC)Oc1cc(C)nc(Oc2c(C)cc(OC(C)C)cc2C)c1C`, the IC50 [1] is reported as 0.11 µM.
`CCC(CC)Oc1cc(C)nc(Oc2c(C)cc(C)cc2C)c1C(=O)O` gave an IC50 [1] of over 10 µM.
`CCc1c(C)nc(Oc2c(C)cc(C)cc2C)c(C)c1OC(CC)CC` gave an IC50 [1] of over 10 µM.
Work on `CCC(COC)Oc1cc(C)nc(Oc2c(C)cc(C)cc2C)c1C` (stereo unspecified) yielded an IC50 [1] of 0.011 µM, an inhibition in vivo at 3.2 mg/kg (Rattus norvegicus [2]) of 49% and an inhibition in vivo at 3.2 mg/kg (Rattus norvegicus [3]) of 75%.
With `CCOc1cc(C)c(Oc2nc(C)cc(OC(CC)CC)c2C)c(C)c1` the IC50 [1] was 0.02 µM, the inhibition in vivo at 3.2 mg/kg (Rattus norvegicus [5]) was 33% and the inhibition in vivo at 3.2 mg/kg (Rattus norvegicus [7]) was 43%.
`CCC(CC)Oc1cc(C)nc(Oc2c(C)cc(C)nc2C)c1C` showed an IC50 [1] of 0.01 µM, an inhibition in vivo at 3.2 mg/kg (Rattus norvegicus [2]) of 6% and a solubility [4] of 10 µg/mL (≈ 30.4 µM). For the same compound, the inhibition in vivo at 3.2 mg/kg (Rattus norvegicus [3]) was 70% and the pKa [6] was 4.97.
Compound `CCC(CC)Oc1nc(C)cc(Oc2c(C)cc(C)cc2C)c1C` has an IC50 [11] of 3.4 µM.
`CCC(CC)Oc1cc(C)nc(Oc2c(C)cc(Br)cc2C)c1C` showed an IC50 [1] of 0.0026 µM, an inhibition in vivo at 3.2 mg/kg (Rattus norvegicus [5]) of 84% and an inhibition in vivo at 3.2 mg/kg (Rattus norvegicus [7]) of 47%.
With `CCC(CC)Oc1cc(C)nc(Oc2c(C)cc(Cl)cc2C)c1C` the IC50 [1] was 0.0055 µM, the inhibition in vivo at 3.2 mg/kg (Rattus norvegicus [5]) was 76% and the inhibition in vivo at 3.2 mg/kg (Rattus norvegicus [7]) was 66%.
`CCC(CC)Oc1cc(C)nc(Oc2c(C)cc(C)cc2C)c1Br` showed an IC50 [1] of 0.0098 µM.
`CCC(CC)Oc1cc(C)nc(Oc2c(C)cc(C=O)cc2C)c1C` gave an IC50 [1] of 0.04 µM.
Compound `CCC(CC)Oc1cc(C)nc(Oc2c(C)cc(F)cc2C)c1C` has an IC50 [1] of 0.032 µM.
In the case of `CCC(CC)Oc1cc(C)nc(Oc2c(C)cc(C)cc2C)c1[N+](=O)[O-]`, the IC50 [1] is reported as 0.015 µM, the inhibition in vivo at 3.2 mg/kg (Rattus norvegicus [2]) is reported as 35% and the inhibition in vivo at 3.2 mg/kg (Rattus norvegicus [3]) is reported as 59%.
In the case of `CCC(CC)Oc1cc(C)nc(Oc2c(C)cc(C)cc2C)c1`, the IC50 [1] is reported as 0.15 µM.
For `C/C=C(\CC)Oc1cc(C)nc(Oc2c(C)cc(C)cc2C)c1C` (mixture of isomers), the IC50 [1] was 0.016 µM, the inhibition in vivo at 3.2 mg/kg (Rattus norvegicus [2]) was 55% and the inhibition in vivo at 3.2 mg/kg (Rattus norvegicus [3]) was 75%.
`CCC(CC)Oc1cc(C)nc(Oc2c(C)cccc2C)c1C` showed an IC50 [1] of 0.11 µM.
In the case of `CCc1cc(C)c(Oc2nc(C)cc(OC(CC)CC)c2C)c(C)c1`, the IC50 [1] is reported as 0.011 µM, the inhibition in vivo at 3.2 mg/kg (Rattus norvegicus [2]) is reported as 56% and the inhibition in vivo at 3.2 mg/kg (Rattus norvegicus [3]) is reported as 55%.
In the case of `CCC(CC)Oc1cc(C)nc(Oc2c(C)cc(I)cc2C)c1C`, the IC50 [1] is reported as 0.012 µM, the inhibition in vivo at 3.2 mg/kg (Rattus norvegicus [2]) is reported as 72% and the inhibition in vivo at 3.2 mg/kg (Rattus norvegicus [3]) is reported as 27%.
In the case of `CCC(C)Oc1cc(C)nc(Oc2c(C)cc(C)cc2C)c1C` (stereo unspecified), the IC50 [1] is reported as 0.028 µM, the inhibition in vivo at 3.2 mg/kg (Rattus norvegicus [2]) is reported as 42% and the inhibition in vivo at 3.2 mg/kg (Rattus norvegicus [3]) is reported as 74%.
